Legend:
Type in all cases: ADME, organism-based
[1] = Clearance in Sprague-Dawley rat at 2 mg/kg, iv and 10 mg/kg, po; details: in vivo
How it was run: (§1)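 Sprague–Dawley rats were dosed 2 mg/kg iv in 10% solutol in D5W and 10 mg/kg po in 0.5% hydroxypropyl methylcellulose. Plasma levels were followed to derive the pharmacokinetic parameters.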

[2] = Volume of distribution at steady state in Sprague-Dawley rat at 2 mg/kg, iv and 10 mg/kg, po; details: in vivo, read-out: Vdss; how it was run: as §1
[3] = Tmax in Sprague-Dawley rat at 10 mg/kg, po; parameters: dose 10 mg/kg, route oral; details: in vivo; how it was run: as §1
[4] = Half life in Sprague-Dawley rat at 10 mg/kg, po; parameters: dose 10 mg/kg, route oral; details: in vivo; how it was run: as §1
[5] = Cmax in Sprague-Dawley rat at 10 mg/kg, po; parameters: dose 10 mg/kg, route oral; details: in vivo; how it was run: as §1
[6] = AUC in Sprague-Dawley rat at 10 mg/kg, po; parameters: dose 10 mg/kg, route oral; details: plasma; how it was run: as §1
[7] = Bioavailability in Sprague-Dawley rat at 2 mg/kg, iv and 10 mg/kg, po; details: in vivo; how it was run: as §1

clearance [1]: 0.214 L/h/kg | Vd [2]: 0.17 L/kg | Tmax [3]: 0.63 h | half-life [4]: 8.4 h | Cmax [5]: 5.7 µM | AUC [6]: 19.3 µM·h | bioavailability [7]: 15%
Compound: CO/N=C/c1c(N)ncnc1Nc1ccc(OCc2ccccc2)c(Cl)c1
